Screening data as filed in PubChem.
A selection: hits, their analogues and other compounds. The true share with any hit is near 12%.
bCat nuc transl: modulators of beta-catenin nuclear translocation. AID 1665. HeLa beta-catenin nuclear translocation, immunofluorescence imaging. nuclear translocation activity, % at 5 µM. actives 0.3% (n = 190,000);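 active means nuclear translocation activity above 50% at 5 µM, with a well cell count of 50 or more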;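 further: per-cell ratio of nuclear to cytoplasmic median beta-catenin stain intensity; plate controls were DMSO negative control for no effect and GSK-3 inhibitor IX positive control for full effect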
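Signal – beta-catenin immunofluorescence imaging with DAPI · Test system – human HeLa cell line · Dosing – 5 µM primary single dose, 0.1% DMSO, 0.02–20 µM confirmation series · Measure – % activation, nuclear-to-cytoplasmic median beta-catenin signal ratio per cell · Incubation – 24 h compound exposure at 37°C, 5% CO2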
Autophagy HCS: alters autophagy in cells | MEF GFP-LC3 puncta imaging; test concentration mostly 10 µM | calls only at 10 µM (by protocol) | actives 0.98% (n = 190,000);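 active means percentage of spot-positive cells more than 3 SD above its plate mean, without a fluorescence outlier flag or 80% toxicity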;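 further: spot-positive cell cutoff set from DMSO-treated cells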
CHOP inhibitor: CHOP inhibition in unfolded protein response; CHO-K1 CHOP-promoter luciferase, tunicamycin-induced, 15-18 h; inhibition, % at 10 µM; actives 3.8% (n = 220,000); AID 2732;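 active means compounds that reduced the stress-induced luciferase reporter signal by more than about 70% of percent inhibition, limit read from the data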;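 further: 0% = tunicamycin plus vehicle and 100% = wells without tunicamycin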
MT stabilize HCS: microtubule stabilizers in HeLa cells; % tubulin-high responders, % at 10 µM; HeLa tubulin immunostaining HCS, 24 h; share of cells brighter than vehicle mean+2SD; actives 0.83% (n = 200,000);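 active means plate Z-score above 3 for both tubulin-high and condensed-nucleus cell shares, with cell loss under 80%, at 10 µM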;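 further: anti alpha tubulin signal scored within the nucleus-defined area of each cell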
L major viab: reduces viability of Leishmania major promastigotes; resazurin fluorescence viability; inhibition, % at 10 µM; actives 9% (n = 200,000); in the data active means inhibition above about 50%;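 further: promastigotes grown with compound for 44 hours at 28 °C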
Dynein transport: blocks dynein driven cargo transport along microtubules; 3617.4 mouse cells, GR-EGFP nuclear translocation imaging; test concentration mostly 20 µM; stimulated with dexamethasone, 1 µM; active compounds read low; z-score, hits read low; actives 0.47% (n = 220,000);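 active means plate z-score of nuclear minus cytoplasmic receptor signal below a set negative limit, without overly bright fluorescence or cell loss, cut at about -3.5 in these data, passing the limit was not always enough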;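 further: z-score of nuclear minus cytoplasmic ring GR-EGFP intensity difference per well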
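Buffer or medium: tet-free medium with charcoal-stripped serum / Also added: dexamethasone agonist, 1.0 µM final, for 30 min / Timing: induction 48 h, compound 1 h, agonist 30 min / Measured by: high-content fluorescence imaging after fixation / Read-out: nuclear-to-cytoplasmic GR-EGFP distribution per well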
* = called active by the depositor; i = inactive; x = not tested or not shown; + = active, no number.

SMILES	bCat nuc transl	Autophagy HCS	CHOP inhibitor	MT stabilize HCS	L major viab	Dynein transport
O=C(NCCN1C(=O)S/C(=C\c2ccc(OC(F)F)cc2)C1=O)c1cnccn1	68*	i	5	34*	34	-1.5
COc1ccc(/C=N/n2c(-c3ccco3)nc3ccccc3c2=O)cc1	-1	i	80*	3	2	-0.41
COc1ccc(C/C(C)=N\NC(=O)c2cn(C)c3ccccc23)cc1OC	1	x	4	x	x	0.48
COC(=O)c1ccc(C(=O)OC)c(=O)[nH]1	0	x	0	x	x	2.5
CC(C)(C)C1CCc2c(C(=O)N/N=C/c3cccs3)csc2C1 (centres undefined)	1	i	7	2	96*	0.49
CC(C)CC(=O)N1CCN(CC2CC=CCC2)CC1 (centres undefined)	0	i	19	3	27	0.28
Cc1cccc(-c2ncc(CN3CCCC(CO)(Cc4cccc(Cl)c4)C3)cn2)c1 (centres undefined)	2	i	-8	3	9	-0.96
CCC1CCCCN1c1nc2c(C=O)c(C)nn2c2ccccc12 (centres undefined)	-5	i	89*	2	13	0.45
CCCn1c(NCc2ccc(N(C)C)cc2)nc2ccccc21	x	i	54	2	23	-0.73
Cc1onc(-c2c(Cl)cccc2Cl)c1C(=O)NCCCN1CCOCC1	0	i	0	4	88*	0.51
COC(=O)c1ccc(-n2ccnc2)cc1	-5	i	21	2	-3	-0.41
Cc1ccc(NC(=O)N2CCCC2C(=O)NCCc2ccccc2)cc1 (centres undefined)	-3	i	34	5	-4	-0.53
Cc1cc(C(=O)Nc2nc(-c3ccccn3)cs2)ccc1[N+](=O)[O-]	2	i	-20	8	100*	1.2
CCCCCc1cc(=O)oc2c(C(CCN3CCCC(C)C3)c3ccc(OC)cc3)c(OC)cc(OC)c12 (centres undefined)	-3	x	71*	x	x	-0.56
O=C(c1cnn2c(C(F)(F)F)cc(-c3cccs3)nc12)N1CCN(C(c2ccccc2)c2ccccc2)CC1	-1	i	6	3	97*	-0.79
COc1ccc(-c2nnc(SC(C)C(=O)Nc3nccs3)n2Cc2ccccc2)cc1OC (centres undefined)	x	i	-5	5	10	-0.11
O=C(NCc1cccnc1)c1ccc(Br)s1	0	x	4	x	x	1.5
O=C(OC1CCCCC1)c1ccc(NC(=O)C2CCCCC2)cc1	x	i	57	2	87*	-0.17
O=c1[nH][nH]c(-c2ccccc2O)c1C(C[N+](=O)[O-])c1cccc(Cl)c1 (centres undefined)	0	i	3	2	100*	-3.5
N#C/C(=C/c1ccc(Br)o1)C(N)=S	0	x	-12	x	x	-4.1*
Cc1ccc(NC2=Nc3ccccc3N3C2=Nc2c(c(C)nn2-c2ccccc2)C3c2ccc(O)c(O)c2)cc1 (centres undefined)	5	+	0	4	86*	-0.61
CCCNC(=O)OCC12CC3CC(CC(C3)C1)C2	-1	i	21	9	9	-0.23
COC(=O)C1CCN(C2=C(NS(=O)(=O)c3ccc(Cl)cc3)C(=O)c3ccccc3C2=O)CC1	1	x	9	x	x	-0.29
Cc1ccsc1/C=N/NC(=O)Cc1ccc(Cl)cc1	1	x	35	x	x	0.58
CCn1c(/C=C/N(C(C)=O)c2ccccc2)[n+](CC)c2ccc(Cl)cc21	-2	i	10	1	18	-0.051
SMILES	bCat nuc transl	Autophagy HCS	CHOP inhibitor	MT stabilize HCS	L major viab	Dynein transport
Fc1ccccc1N1CCN(Cc2nc(-c3ccccc3)no2)CC1	x	i	86*	2	-7	0.048
CCCCCCNC(=O)c1c(O)c2ccccc2[nH]c1=O	-2	i	88*	5	-4	-0.14
COc1c(C(=O)Nc2ccc(Cc3ccncc3)cc2)ccc2ccccc12	6	i	28	14	18	0.44
CC(NC(=O)/C=C/c1cnc2ccccc2n1)C12CC3CC(CC(C3)C1)C2 (centres undefined)	0	i	54	3	26	-0.65
CC1(C)Cn2c(nc(=O)c3c2NCN(CCc2ccccc2)C3)S1	3	i	-5	3	-3	2.6
Cn1nnnc1Sc1ncnc2scc(-c3ccccc3)c12	2	i	25	11	70*	-1
CC1CCC(C(C)C)C(OC(=O)C[n+]2cc(-c3ccc(Cl)cc3)n3c2CCCCC3)C1 (centres undefined)	-1	+	48	6	100*	-1.8
COc1ccccc1NC(=O)Cn1cnc2c(cnn2-c2ccc(C)c(C)c2)c1=O	1	i	29	2	3	-1
O=C(NCc1ccccn1)c1cc2n(n1)C(C(F)(F)F)CC(c1ccco1)N2 (centres undefined)	1	i	1	3	-2	-0.62
O=c1[nH]c(=O)n(Cc2ccco2)c2c1C(C(F)(F)F)(C(F)(F)F)N=C(CCC1CCCCC1)N2	0	i	41	3	3	0.11
COc1ccc(CN(CCC#N)C(=S)NC(=O)c2ccccc2)cc1	0	i	-57	2	60*	0.59
C=CCN(c1ccccc1C(=O)O)S(=O)(=O)c1ccc(C)cc1	3	i	-13	3	-6	-1
CSc1ccc(/C=N/N2CCN(C)CC2)cc1	3	i	21	2	2	0.97
COc1ccc(NC(=O)c2nc[nH]c2C(=O)Nc2ccccc2C)cc1	80*	i	64	54*	3	0.077
CCOCCCNS(=O)(=O)c1ccc(NC(=O)C2CC(=O)N(c3ccc(C)cc3)C2)cc1 (centres undefined)	-4	i	11	3	-3	0.052
Fc1cccc(Cc2noc(CN3CCN(C4CCc5ccccc5C4)CC3)n2)c1 (centres undefined)	1	i	12	2	89*	1.8
COc1ccccc1C(=O)N/C(=C\c1ccc(Br)cc1)C(=O)NCC(=O)O	0	i	-6	2	57*	-0.18
CCOc1ccc(NC(=O)CSc2nc3ccccc3c(=O)n2CCCC(=O)N2CCCC2)cc1	1	i	29	2	-3	0.15
CCOc1ccccc1CN1CCN(C2CCSCC2)CC1CCO (centres undefined)	-2	i	0	2	3	-0.39
CCOC(=O)c1c(C)nc2c(c1-c1cc(OC)ccc1OC)C(=O)c1ccccc1-2	-1	i	-26	3	-6	-0.68
